Test results taken from ChEMBL document CHEMBL3351406, “Synthesis and biological evaluation of the [d-MeAla(11)]-epimer of coibamide A” (Bioorg Med Chem Lett, 2015).
Where a SMILES comes first, the peptide text is derived from it. Bridges are numbered along the chain shown (N, C = ends). [ ]: non-standard residue; d: D form. The star is where a group is joined. NMe2Val = CC(C)[C@@H](C(=O)*)N(C)C; NMeI = CC[C@H](C)[C@H](NC)C(=O)O; NMeT = CN[C@H](C(=O)O)[C@@H](C)O; NMeL = CN[C@@H](CC(C)C)C(=O)O; Hiv = CC(C)[C@H](O)C(=O)O; NMeS = CN[C@@H](CO)C(=O)O; NMeA = CN[C@@H](C)C(=O)O; dNMeA = CN[C@H](C)C(=O)O

Key:
Assay type in all cases: functional, cell-based
NCI-H292 = assay: Cytotoxicity against human NCI-H292 cells assessed as growth inhibition after 72 hrs by MTT assay; conditions: NCI-H292, 72 h
How it was run: (§1)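 Media: PC-3 in DMEM with 10% FBS, 2 mM L-glutamine and penicillin/streptomycin; SF-295, MDA-MB-231 and H292 in RPMI-1640 with 10% FBS, 2 mM L-glutamine, 1 mM pyruvate and penicillin/streptomycin. Cells were seeded at 3,000 per well 16 h before adding compound or DMSO vehicle, then kept 72 h at 5% CO2. Viability was measured by MTT, normalised to vehicle-treated cells as 100%.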

MDA-MB-231 = assay: Cytotoxicity against human MDA-MB-231 cells assessed as growth inhibition after 72 hrs by MTT assay; conditions: MDA-MB-231, 72 h; how it was run: as §1
SF-295 = assay: Cytotoxicity against human SF295 cells assessed as growth inhibition after 72 hrs by MTT assay; conditions: SF-295, 72 h; how it was run: as §1
[1] = Cytotoxicity against human PC3 cells assessed as growth inhibition after 72 hrs by MTT assay; conditions: PC-3, 72 h; how it was run: as §1
A549 = assay: Cytotoxicity against human A549 cells assessed as growth inhibition after 72 hrs by MTS assay; conditions: A549, 72 h
How it was run: (§2)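 Seeding per well: A549 500 cells (DMEM), HCT-116 5000 (McCoy's 5A), MCF-7 5000 (EMEM), B16 2000 (DMEM). All media had 10% FBS; cells kept at 37 °C, 5% CO2. Cells settled 6 h, then received compounds pre-diluted 250-fold from DMSO into medium, and were exposed 72 h. Wells were washed with phenol-red-free medium, given MTS for 40 min, and read at 490 nm absorbance.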

[2] = Cytotoxicity against human HCT116 cells assessed as growth inhibition after 72 hrs by MTS assay; conditions: HCT-116, 72 h; how it was run: as §2
B16 = assay: Cytotoxicity against mouse B16 cells assessed as growth inhibition after 72 hrs by MTS assay; conditions: B16, 72 h; how it was run: as §2
MCF7 = assay: Cytotoxicity against human MCF7 cells assessed as growth inhibition after 72 hrs by MTS assay; conditions: MCF7, 72 h; how it was run: as §2

SMILES | IC50 (NCI-H292) | IC50 (MDA-MB-231) | IC50 (SF-295) | IC50 [1] | IC50 (A549) | IC50 [2] | IC50 (B16) | IC50 (MCF7)
CC[C@H](C)[C@H]1C(=O)N[C@@H](C)C(=O)N(C)[C@@H](CC(C)C)C(=O)N[C@@H](Cc2ccc(OC)cc2)C(=O)N(C)[C@@H](C)C(=O)O[C@H](C)[C@H](N(C)C(=O)[C@H](CC(C)C)N(C)C(=O)[C@H](COC)N(C)C(=O)[C@@H](OC(=O)[C@H](C(C)C)N(C)C)C(C)C)C(=O)N(C)[C@@H](COC)C(=O)N1C (NMe2Val-[Hiv][NMeS](Me)[NMeL][NMeT][NMeS](Me)[NMeI]A[NMeL]Y(Me)[NMeA]; ester 4-C) | 124 nM | 66 nM | 219 nM | 80 nM |  |  |  | 
CC[C@H](C)[C@H]1C(=O)N[C@@H](C)C(=O)N(C)[C@@H](CC(C)C)C(=O)N[C@@H](Cc2ccc(OC)cc2)C(=O)N(C)[C@H](C)C(=O)O[C@H](C)[C@H](N(C)C(=O)[C@H](CC(C)C)N(C)C(=O)[C@H](COC)N(C)C(=O)[C@@H](OC(=O)[C@H](C(C)C)N(C)C)C(C)C)C(=O)N(C)[C@@H](COC)C(=O)N1C (NMe2Val-[Hiv][NMeS](Me)[NMeL][NMeT][NMeS](Me)[NMeI]A[NMeL]Y(Me)[dNMeA]; ester 4-C) | 610 nM | 545 nM | 816 nM | 424 nM | 19 nM | 44.6 nM | 54.4 nM | 48.6 nM
